Tests used:
[1] = test system: Caco2 cells; experiment: Cell proliferation assay; type: cell-based, human; conditions: 100 nM 1,25(OH)2D3, 5 days
[2] = test system: HTRA; experiment: Human apoptosis antibody array, HL-60 cells; type: cell-based; conditions: 1,25(OH)2D3 (20 nM), 18 hours
How it was run: (§1)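 Lysates in kit lysis buffer went onto a blocked glass-chip array of 44 apoptosis capture antibodies spotted in duplicate, 18 h at 4 °C. Biotinylated detection antibodies and fluorescent streptavidin were each applied 2 h at room temperature. A fluorescence scan gave spot intensities.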

[3] = test system: caspase 7; experiment: rt-PCR mRNA levels in HL-60 cells; type: cell-based, human; conditions: 20 nM 1,25(OH)2D3, 18 hours
[4] = test system: SKOV3 cells; experiment: Cell proliferation assay; type: cell-based, human; conditions: 100 nM 1,25(OH)2D3, 5 days
[5] = test system: Survivin; experiment: Human apoptosis antibody array, HL-60 cells; type: cell-based; conditions: 1,25(OH)2D3 (20 nM), 18 hours
How it was run: as §1

[6] = test system: HL-60 cells; experiment: Cell proliferation assay; type: cell-based, human; conditions: HL-60 treated with VDR siRNA; same concentrations as non-transfected cells
[7] = test system: caspase 3; experiment: rt-PCR mRNA levels in HL-60 cells; type: cell-based, human; conditions: 20 nM 1,25(OH)2D3, 18 hours
[8] = test system: CYP3A4; experiment: rt-PCR mRNA levels in HL-60 cells; type: cell-based, human; conditions: 18 hours, 1,25(OH)2D3 (20 nM), PS121912 (3 µM) or a combination thereof
[9] = test system: IGF-II; experiment: Human apoptosis antibody array, HL-60 cells; type: cell-based; conditions: 1,25(OH)2D3 (20 nM), 18 hours
How it was run: as §1

[10] = test system: NCoR; experiment: ChIP at the CYP24A1 promoter in HL-60 cells, NCoR antibody; type: cell-based, human; conditions: 20 nM 1,25(OH)2D3, 18 hours
[11] = test system: SRC2; experiment: ChIP at the CYP24A1 promoter in HL-60 cells, SRC2 antibody; type: cell-based, human; conditions: 20 nM 1,25(OH)2D3, 18 hours

SMILES: C=C1/C(=C\C=C2/CCC[C@]3(C)[C@@H]([C@H](C)CCCC(C)(C)O)CC[C@@H]23)C[C@@H](O)C[C@@H]1O [1,25(OH)2D3, 1,25-dihydroxyvitamin D3]
- antiproliferative effect [1]: minor antiproliferative effect
- HTRA protein level [2]: upregulated
- caspase 7 mRNA levels [3]: no change
- antiproliferative effect [4]: minor antiproliferative effect
- Survivin protein level [5]: reduced
- antiproliferation effect in VDR siRNA treated cells [6]: abolished
- caspase 3 mRNA levels [7]: no change
- mRNA levels of CYP3A4 [8]: not altered
- IGF-II protein level [9]: induced
- interaction between VDR and NCoR at the CYP24A1 promoter [10]: reduced
- SRC2 recruitment at the CYP24A1 promoter [11]: recruitment of coactivator SRC2
